This note sets out measurements from ChEMBL document CHEMBL4376870, “Structure-Activity Relationship in Pyrazolo[4,3-c]pyridines, First Inhibitors of PEX14-PEX5 Protein-Protein Interaction with Trypanocidal Activity” (J Med Chem, 2020).

The nature of series [1]: Inhibition of biotinylated PEX5-derived ALSENWAQEFLA binding to Trypanosoma brucei N-terminal His-tagged PEX14 (21 to 84 residues) expressed in Escherichia coli BL21 by Alphascreen assay. In short, it runs like this:
(§1)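 His-tagged PEX14 (21-84) at 3 nM with 10 nM biotinylated peptide in PBS containing 5 mg/mL BSA and 0.01% Tween-80; 5 µg/mL streptavidin donor and nickel chelate acceptor beads; 5% DMSO held constant.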
For orientation: Alpha assays give light when donor and acceptor beads are brought close together.

The nature of series [2]: Selectivity index, ratio of EC50 for human HepG2 cells to EC50 for antitrypanosomal activity against bloodstream form of Trypanosoma brucei brucei Lister 427.
Series [3] concerns Trypanosoma brucei brucei. Description: Antitrypanosomal activity against bloodstream form of Trypanosoma brucei brucei Lister 427 after 66 hrs by Resazurin dye-based fluorescence assay. Format: functional, organism-based. As to conditions: Lister 427, 66 h.
Series [4] is described as follows: Inhibition of biotinylated PEX5-derived ALSENWAQEFLA binding to Trypanosoma cruzi N-terminal His-tagged PEX14 (21 to 84 residues) expressed in Escherichia coli BL21 by Alphascreen assay. A digest of the protocol:
as §1

A further series relates to HepG2. Description: Cytotoxicity against human HepG2 cells assessed as reduction in cell viability measured after 66 hrs by resazurin dye based fluorescence assay. As to conditions: HepG2, 66 h. In general terms: The colour change of resazurin is a common sign of viable cells or microbes.
Series [5] deals with Peroxisomal membrane protein PEX14 (Homo sapiens, UniProt O75381). Description: Inhibition of biotinylated PEX5-derived ALSENWAQEFLA binding to human N-terminal His-tagged PEX14 (21 to 84 residues) expressed in Escherichia coli BL21 by Alphascreen assay. A digest of the protocol: as §1
Chain of Peroxisomal membrane protein PEX14 (O75381 whole entry, change not shown, the tested form may be a part): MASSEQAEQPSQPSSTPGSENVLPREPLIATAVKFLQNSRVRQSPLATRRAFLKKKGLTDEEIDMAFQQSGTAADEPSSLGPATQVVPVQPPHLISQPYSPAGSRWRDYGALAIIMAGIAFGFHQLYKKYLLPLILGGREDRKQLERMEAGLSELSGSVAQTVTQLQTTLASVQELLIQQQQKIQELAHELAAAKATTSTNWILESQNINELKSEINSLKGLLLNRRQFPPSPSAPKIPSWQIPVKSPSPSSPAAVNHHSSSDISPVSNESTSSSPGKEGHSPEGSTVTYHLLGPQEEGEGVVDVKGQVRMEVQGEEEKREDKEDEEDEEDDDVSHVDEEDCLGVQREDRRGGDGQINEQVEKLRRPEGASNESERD

Molecules are shown by their SMILES.

As for `COc1ccc(CN2CCc3nn4c(c3C2)CN(Cc2cccc3ccccc23)C4=O)c2ccccc12`, the EC50 in series [1] was 103 µM; in series [3], 5.61 µM; in series [4], 448 µM; in the series with HepG2, more than 50 µM; in series [5], more than 1000 µM. Further, in series [2], the selectivity ratio is more than 8.9.
For the molecule `COc1ccc(CN2CCc3c(c(C(=O)NCc4cccc5ccccc45)nn3CCN3CCOCC3)C2)c2ccccc12`, the EC50 in series [1] came to 88.1 µM; in series [3] it was 3.58 µM; in series [4], 162 µM; in the series with HepG2, 42 µM; in series [5] it was 166 µM. Moreover, the selectivity ratio in series [2] was 11.7.
Take `COc1ccc(CN2CCc3nn4c(c3C2)C(=O)N(Cc2cccc3ccccc23)CC4)c2ccccc12`: the EC50 in series [1] was 49.2 µM; in series [3] it was 6.42 µM; in series [4], 463 µM; in the series with HepG2, more than 50 µM; in series [5], more than 1000 µM. In series [2], the selectivity ratio was more than 7.8.

Broadly, the EC50 is the concentration that produces a half-maximal response.
